# Source: ChEMBL document CHEMBL3352644, “Selenadiazole derivatives as potent thioredoxin reductase inhibitors that enhance the radiosensitivity of cancer cells” (Eur J Med Chem, 2014)
# Active and inactive are the calls of the source. The rule behind the calls is not given here.
# Key:
# [1] = tested on: A-375; test: Induction of cell cycle arrest in human A375 cells assessed as accumulation at S phase at 10 ug/mL incubated for 6 hrs followed by irradiation with 8 Gy X-ray at 37 degC for 12 hrs by propidium iodide staining based flow cytometry (reference value: 7.9%); type: functional
# How it was run: (§1)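 A375 cells treated at 10 or 4 µg/ml for 6 h, given 0 or 8 Gy X-ray, then 12 h more. Trypsinized, washed in PBS, fixed overnight in ice-cold 75% ethanol at −20 °C. Stained with propidium iodide, 30 min at 37 °C in the dark; DNA content and sub-G1 population read by flow cytometry.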
# [2] = tested on: A-375; test: Induction of cell cycle arrest in human A375 cells assessed as accumulation at S phase at 10 ug/mL incubated for 18 hrs by propidium iodide staining based flow cytometry (reference value: 37.2%); type: functional; how it was run: as §1
# [3] = tested on: A-375; test: Induction of ROS generation in human A375 cells at 8 ug/mL incubated for 6 hrs followed by irradiation with 8 Gy X-ray at 37 degC for 12 hrs by DCF and DHE dye based fluorescence assay; type: functional, cell-based
# How it was run: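 A375 cells (4 × 10⁴/well) cultured 24 h, then treated 6 h at 8 or 16 µg/ml or at 2 or 4 µg/ml, and given 0 or 8 Gy X-ray. Loaded with H₂DCF or DHE for 30 min at 37 °C in the dark. Fluorescence read at 485/535 nm (DCF) or 480/610 nm (DHE); % of control.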
# [4] = tested on: A-375; test: Induction of cell cycle arrest in human A375 cells assessed as accumulation at G1/G0 phase at 10 ug/mL incubated for 6 hrs followed by irradiation with 8 Gy X-ray at 37 degC for 12 hrs by propidium iodide staining based flow cytometry (reference value: 44.9%); type: functional; how it was run: as §1
# [5] = tested on: A-375; test: Induction of ROS generation in human A375 cells at 8 ug/mL […] by DCF and DHE dye based fluorescence assay; type: functional, cell-based
# [6] = tested on: A-375; test: Induction of cell cycle arrest in human A375 cells assessed as accumulation at G1/G0 phase at 10 ug/mL incubated for 18 hrs by propidium iodide staining based flow cytometry (reference value: 48.9%); type: functional; how it was run: as §1
# [7] = tested on: A-375; test: Induction of ROS generation in human A375 cells at 16 ug/mL […] by DCF and DHE dye based fluorescence assay; type: functional, cell-based
# [8] = tested on: A-375; test: Cytotoxicity against human A375 cells incubated for 6 hrs followed by irradiation with 8 Gy X-ray at 37 degC for 12 hrs by MTT assay; type: functional, cell-based; details: A-375, light or radiation study
# How it was run: (§2)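 A375 cells (DMEM, 10% FBS, 37 °C, 5% CO2) seeded at 4 × 10⁴ cells/well and grown to 70–80% confluence. Treated with 0, 1, 2, 4, 8, 16 or 32 µg/ml for 6 h, then given 0 or 8 Gy X-ray (linear accelerator, 1.5 Gy/min), then 12 h more at 37 °C. MTT 4 h, formazan dissolved in DMSO, read at 570 nm; % of control; three repeats.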
# [9] = tested on: A-375; test: Induction of apoptosis in human A375 cells assessed as accumulation at subG1 phase at 10 ug/mL incubated for 6 hrs followed by irradiation with 8 Gy X-ray at 37 degC for 12 hrs by propidium iodide staining based flow cytometry (reference value: 2.3%); type: functional; how it was run: as §1
# [10] = tested on: A-375; test: Induction of cell cycle arrest in human A375 cells assessed as accumulation at G2/M phase at 10 ug/mL incubated for 6 hrs followed by irradiation with 8 Gy X-ray at 37 degC for 12 hrs by propidium iodide staining based flow cytometry (reference value: 47.2%); type: functional; how it was run: as §1
# [11] = tested on: A-375; test: Induction of ROS generation in human A375 cells at 16 ug/mL incubated for 6 hrs followed by irradiation with 8 Gy X-ray at 37 degC for 12 hrs by DCF and DHE dye based fluorescence assay
# [12] = tested on: A-375; test: Induction of cell shrinkage in human A375 cells incubated for 6 hrs followed by irradiation with 8 Gy X-ray at 37 degC for 12 hrs by microscopy; type: functional, cell-based
# How it was run: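 A375 cells in DMEM with 10% FBS, 37 °C, 5% CO2. Pretreated with agent 6 h, then 0 or 8 Gy X-ray from a linear accelerator at 1.5 Gy/min, room temperature. Incubated a further 12 h; morphology imaged.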
# [13] = tested on: A-375; test: Induction of apoptosis in human A375 cells assessed as accumulation at subG1 phase at 10 ug/mL incubated for 18 hrs by propidium iodide staining based flow cytometry (reference value: 1.8%); type: functional; how it was run: as §1
# [14] = tested on: A-375; test: Induction of cell morphological changes in human A375 cells incubated for 6 hrs followed by irradiation with 8 Gy X-ray at 37 degC for 12 hrs by microscopy; type: functional, cell-based
# [15] = tested on: A-375; test: Cytotoxicity against human A375 cells after 18 hrs by MTT assay; type: functional, cell-based; details: A-375, 18 h; how it was run: as §2
# [16] = tested on: A-375; test: Induction of cell cycle arrest in human A375 cells assessed as accumulation at G2/M phase at 10 ug/mL incubated for 18 hrs by propidium iodide staining based flow cytometry (reference value: 13.9%); type: functional; how it was run: as §1
smiles,measurement,setting,value
COc1cc(Cn2c(-c3cc(OC)c(OC)c(OC)c3)nc3ccc(-c4ccc5n[se]nc5c4)cc32)cc(OC)c1OC,Activity,[1],36.8%
same,Activity,[2],21.3%
same,Activity,[3],Active
same,Activity,[4],60.5%
same,Activity,[5],Active
same,Activity,[6],69.3%
same,Activity,[7],Active
same,IC50,[8],8 mg/L
same,Activity,[9],57.6%
same,Activity,[10],2.7%
same,Activity,[11],Active
same,Activity,[12],Active
same,Activity,[13],11.7%
same,Activity,[14],Active
same,IC50,[15],26.4 mg/L
same,Activity,[16],9.4%
COc1cc(Cn2c(-c3cc(OC)c(OC)c(OC)c3)nc3cc(-c4ccc5n[se]nc5c4)ccc32)cc(OC)c1OC,IC50,[8],9.2 mg/L
same,Activity,[12],Active
same,Activity,[14],Active
same,IC50,[15],28.3 mg/L
